Data published in ChEMBL document CHEMBL1156540, “Remarkable DNA binding affinity and potential anticancer activity of pyrrolo[2,1-c][1,4]benzodiazepine-naphthalimide conjugates linked through piperazine side-armed alkane spacers” (Bioorg Med Chem, 2008).
Blank lines part the entries; values can stand above or below the compound they belong to.

Assays:
[1] = system: DNA; assay: Binding affinity to calf thymus DNA assessed as helix melting temperature at 20 uM after 18 hrs by thermal denaturation assay; format: nucleic-acid assay; conditions: Bos taurus
In short: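 Calf thymus duplex DNA (100 µM in phosphate) with ligand at 20 µM (1:5 ligand/DNA molar ratio), added from concentrated DMSO stock into 10 mM sodium phosphate, 1 mM EDTA, pH 7.00. Incubated at 37 °C before melting. Absorbance followed at 260 nm while heating 1 °C/min over 40–95 °C. Tm taken from maxima of d(A260)/dT derivative plots; ΔTm relative to DNA alone.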

[2] = system: COLO 205; assay: Cytotoxicity against human Colo205 cells by SRB assay; format: functional, cell-based
In short: (§1)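 Human tumour lines given dose–response treatment, with growth or viability estimated by sulforhodamine B protein staining. IC50 is the dose giving 50% growth inhibition versus untreated controls, read from IC50 graphs. Triplicate wells; each experiment repeated three times.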

[3] = system: A2780; assay: Cytotoxicity against human A2780 cells by SRB assay; format: functional, cell-based; in short: as §1
[4] = system: SiHa; assay: Cytotoxicity against human SiHa cells by SRB assay; format: functional, cell-based; in short: as §1
[5] = system: PC-3; assay: Cytotoxicity against human PC3 cells by SRB assay; format: functional, cell-based; in short: as §1
[6] = system: HOP-62; assay: Cytotoxicity against human Hop62 cells by SRB assay; format: functional, cell-based; in short: as §1
[7] = system: ZR-75-1; assay: Cytotoxicity against human ZR751 cells by SRB assay; format: functional, cell-based; in short: as §1
[8] = system: MCF7; assay: Cytotoxicity against human MCF7 cells by SRB assay; format: functional, cell-based; in short: as §1

SMILES: COc1cc2c(cc1O)N=C[C@@H]1CCCN1C2=O
ΔTm [1]: 0.7 °C

SMILES: COc1cccc2c1C(=O)c1c(O)c3c(c(O)c1C2=O)C[C@@](O)(C(=O)CO)C[C@@H]3O[C@H]1C[C@H](N)[C@H](O)[C@H](C)O1 [DOXORUBICIN]
IC50 [8]: 500 nM

SMILES: COc1cc2c(cc1OCCCOc1cc3c(cc1OC)C(=O)N1CCC[C@H]1C=N3)N=C[C@@H]1CCCN1C2=O
ΔTm [1]: 15.1 °C

Further lines, with some results ahead:

ΔTm [1]: 23.9 °C
SMILES: COc1cc2c(cc1OCCCCN1CCN(CCN3C(=O)c4cccc5cccc(c45)C3=O)CC1)N=C[C@@H]1CCCN1C2=O
IC50 [2]: 500 nM | IC50 [3]: 600 nM | IC50 [4]: 800 nM | IC50 [5]: 500 nM | IC50 [6]: < 1000 nM | IC50 [7]: < 1000 nM | IC50 [8]: 500 nM

ΔTm [1]: 20.8 °C
SMILES: COc1cc2c(cc1OCCCCN1CCN(CCCCN3C(=O)c4cccc5cccc(c45)C3=O)CC1)N=C[C@@H]1CCCN1C2=O

ΔTm [1]: 22.7 °C
SMILES: COc1cc2c(cc1OCCN1CCN(CCN3C(=O)c4cccc5cccc(c45)C3=O)CC1)N=C[C@@H]1CCCN1C2=O
IC50 [2]: 1600 nM | IC50 [3]: 500 nM | IC50 [4]: 1000 nM | IC50 [5]: 800 nM | IC50 [6]: 1200 nM | IC50 [7]: < 1000 nM | IC50 [8]: 1400 nM

ΔTm [1]: 26.5 °C
SMILES: COc1cc2c(cc1OCCCN1CCN(CCN3C(=O)c4cccc5cccc(c45)C3=O)CC1)N=C[C@@H]1CCCN1C2=O
IC50 [2]: 500 nM | IC50 [3]: 500 nM | IC50 [4]: 700 nM | IC50 [5]: 500 nM | IC50 [6]: < 1000 nM | IC50 [7]: < 1000 nM | IC50 [8]: 500 nM

ΔTm [1]: 12.9 °C
SMILES: COc1cc2c(cc1OCCCN1CCN(CCCN3C(=O)c4cccc5cccc(c45)C3=O)CC1)N=C[C@@H]1CCCN1C2=O
